Test results from ChEMBL document CHEMBL1629618, “SOS regulation of qnrB expression” (2009).

Experiments:
Type in all cases: functional
Escherichia coli [1] = test: Induction of qnrB1 gene expression in lexA- and recA- positive Escherichia coli J53 at 0.2 ug/ml after 30 mins by quantitative PCR method relative to control
In short: (§1)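 Plasmid-bearing strains grown in triplicate in LB broth at 37°C to exponential phase. At OD600 0.08 to 0.1, mitomycin C 0.2 μg/ml was added, with one culture left untreated as control. RNA was stabilised, extracted and DNase-treated, then reverse-transcribed with gene-specific reverse primers for real-time qPCR. Levels were calculated by 2−ΔΔCT relative to the unsupplemented control. Experiments repeated at least twice.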

Escherichia coli [2] = test: Induction of qnrB4 gene expression in lexA- and recA- positive Escherichia coli J53 at 0.2 ug/ml after 15 mins by quantitative PCR method relative to control; in short: as §1
Escherichia coli [3] = test: Induction of qnrB4 gene expression in recA-positive lexA deficient Escherichia coli AB1157 expressing deffective lexA gene at 0.2 ug/ml after 30 mins by quantitative PCR method relative to control; in short: as §1
Escherichia coli [4] = test: Induction of qnrB4 gene expression in lexA- and recA- positive Escherichia coli J53 at 0.2 ug/ml after 30 mins by quantitative PCR method relative to control; in short: as §1
Escherichia coli [5] = test: Induction of qnrB4 gene expression in recA-positive Escherichia coli DM49 expressing protease-resistant lexA at 0.2 ug/ml after 30 mins by quantitative PCR method relative to control; in short: as §1
Escherichia coli [6] = test: Induction of qnrB1 gene expression in lexA- and recA- positive Escherichia coli J53 at 0.2 ug/ml after 15 mins by quantitative PCR method relative to control; in short: as §1
Escherichia coli [7] = test: Induction of qnrB4 gene expression in lexA- and recA- positive Escherichia coli AB1157 at 0.2 ug/ml after 30 mins by quantitative PCR method relative to control; in short: as §1
Escherichia coli [8] = test: Induction of qnrA1 gene expression in lexA- and recA- positive Escherichia coli J53 at 0.2 ug/ml after 30 mins by quantitative PCR method relative to control; in short: as §1

CO[C@@]12[C@H](COC(N)=O)C3=C(C(=O)C(C)=C(N)C3=O)N1C[C@@H]1N[C@@H]12 [MITOMYCIN]
fold change (FC) (Escherichia coli [1]): 2.8
fold change (FC) (Escherichia coli [2]): 8.2
fold change (FC) (Escherichia coli [3]): 1
fold change (FC) (Escherichia coli [4]): 7.9
fold change (FC) (Escherichia coli [5]): 1
fold change (FC) (Escherichia coli [6]): 2.6
fold change (FC) (Escherichia coli [7]): 2
fold change (FC) (Escherichia coli [8]): 0.9
